The values that follow come from ChEMBL document CHEMBL1144418, “Structure-activity relationships of fluorinated lysophosphatidic acid analogues” (J Med Chem, 2005).

By EC50 is commonly meant the concentration at which the effect is half-maximal.

This assay has as its target T1, Lysophosphatidic acid receptor 3 (Homo sapiens, UniProt Q9UBY5).
T1 sequence (Q9UBY5 whole entry): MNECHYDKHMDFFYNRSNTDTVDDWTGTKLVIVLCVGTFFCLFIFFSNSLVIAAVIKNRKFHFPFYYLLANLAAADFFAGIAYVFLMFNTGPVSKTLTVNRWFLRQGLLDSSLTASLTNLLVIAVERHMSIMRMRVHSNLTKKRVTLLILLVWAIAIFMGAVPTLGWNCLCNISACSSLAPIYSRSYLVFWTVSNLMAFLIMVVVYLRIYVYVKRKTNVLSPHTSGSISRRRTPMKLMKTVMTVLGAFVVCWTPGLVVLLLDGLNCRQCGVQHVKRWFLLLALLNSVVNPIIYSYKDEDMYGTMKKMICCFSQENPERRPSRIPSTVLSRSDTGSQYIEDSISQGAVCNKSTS
Nature of the assay: Agonistic activity as increased intracellular calcium level by human LPA3 receptor expressed in Sf9 cells. The class given is functional. The method in brief:
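Sf9 insect cells infected with baculovirus encoding human LPA3, harvested 48 h post-infection, washed in MES-buffered saline (pH 6.2, 0.1% fatty acid-free BSA, 10 mM CaCl2), loaded with Fura-2 AM 45 min, resuspended at 10^6 cells/mL; ligand-evoked fluorescence at 27 °C in quartz cuvettes, excitation 340/380 nm, emission 500 nm, recorded before and after ligand addition; EC50 from concentration-response.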
Background: Calcium assays in cells follow changes in intracellular calcium, usually with a dye or a luminescent sensor.
Take `CCCCCCCC/C=C/CCCCCCCC(=O)OC[C@H](CC(F)P(=O)(O)O)OC` (stereo partly drawn): the EC50 was 20 nM. For `CCCCCCCCCCCCCCCC(=O)OC[C@H](O)CC(F)P(=O)(O)O` (stereo partly drawn) the value was more than 10000 nM; for `CCCCCCCC/C=C/CCCCCCCC(=O)O[C@H](COP(=O)(O)O)CC(F)F`, more than 10000 nM. With `CCCCCCCC/C=C/CCCCCCCC(=O)OC[C@@H](O)CC(F)P(=O)(O)O` (stereo partly drawn) the figure was 0.5 nM; with `CCCCCCCCCCCCCCCC(=O)OC[C@@H](O)CC(F)P(=O)(O)O` (stereo partly drawn), 20 nM. With `CCCCCCCCCCCCCCCC(=O)O[C@H](COC)CC(F)P(=O)(O)O` (stereo partly drawn) the figure was approximately 10000 nM; with `CCCCCCCCCCCCCCCC(=O)OC[C@@H](F)COP(=O)(O)O`, more than 10000 nM. Regarding `CCCCCCCCCCCCCCCC(=O)OC[C@H](F)COP(=O)(O)O`, the EC50 was more than 10000 nM. For `CCCCCCCC/C=C/CCCCCCCC(=O)O[C@H](COP(=O)(O)O)C(F)F`, the EC50 was more than 10000 nM. As for `CCCCCCCC/C=C/CCCCCCCC(=O)OC[C@@H](F)COP(=O)(O)O`, the EC50 was more than 10000 nM.

As to `CCCCCCCCCCCCCCCC(=O)OC[C@H](CC(F)P(=O)(O)O)OC` (stereo partly drawn), the half-maximal effective concentration (EC50) was more than 10000 nM.

`CCCCCCCC/C=C/CCCCCCCC(=O)O[C@H](COC)COP(O)(O)=S`: the EC50 was approximately 5000 nM.

As for `CCCCCCCCCCCCCCCC(=O)O[C@H](COP(=O)(O)O)CC(F)F`, the EC50 is more than 10000 nM.

Consider `CCCCCCCCCCCCCCCC(=O)O[C@H](COP(=O)(O)O)C(F)F`, for which the EC50 is more than 10000 nM. For `CCCCCCCC/C=C/CCCCCCCC(=O)OC[C@H](O)CC(F)(F)P(=O)(O)O` the value was approximately 1000 nM; for `CCCCCCCC/C=C/CCCCCCCC(=O)OC[C@H](O)CC(F)P(=O)(O)O` (stereo partly drawn), 500 nM. `CCCCCCCC/C=C/CCCCCCCC(=O)OC[C@H](F)COP(=O)(O)O`: the concentration giving a half-maximal response (EC50) is approximately 1000 nM. For `CCCCCCCC/C=C/CCCCCCCC(=O)OC[C@@H](O)CC(F)(F)P(=O)(O)O`, the EC50 came to 500 nM. With `CCCCCCCC/C=C/CCCCCCCC(=O)O[C@H](COC)CC(F)P(=O)(O)O` (stereo partly drawn) the figure was 5 nM; with `CCCCCCCCCCCCCCCC(=O)OC(CF)COP(=O)(O)O` (single isomer, unassigned), approximately 3000 nM. Consider `CCCCCCCC/C=C/CCCCCCCC(=O)OC(CF)COP(=O)(O)O` (single isomer, unassigned; form 1), for which the EC50 was approximately 10 nM.

On to `CCCCCCCC/C=C/CCCCCCCC(=O)OC(CF)COP(=O)(O)O` (single isomer, unassigned; form 2), for which the concentration for a half-maximal effect (EC50) was approximately 200 nM.

Take `CCCCCCCCCCCCCCCC(=O)OCC(O)COP(=O)(O)O` (stereo not drawn) [PALMITOYL]: the concentration for a half-maximal effect (EC50) was more than 10000 nM.
